The values below come from ChEMBL document CHEMBL1126697, “Bis(heteroaryl)piperazine (BHAP) reverse transcriptase inhibitors: structure-activity relationships of novel substituted indole analogues and the identification of 1-[(5-methanesulfonamido-1H-indol-2-yl)-carbonyl]-4-[3- [(1-methylethyl)amino]-pyridinyl]piperazine monomethanesulfonate (U-90152S), a …” (J Med Chem, 1993).

Structures are written as SMILES. Where a name gives a salt, the structure may show the parent alone.

One test deals with Human immunodeficiency virus type 1 reverse transcriptase (Human immunodeficiency virus 1) (UniProt Q72547). Kind of test: In vitro inhibition of HIV-1 reverse transcriptase at 100 uM.
Settings: not given
What is called inhibition is the change of the read-out against control, counted positive when it falls. A high value points to a response far below the control. The compound `CC(C)Nc1cccnc1N1CCN(C(=O)c2cc3cc(N)ccc3[nH]2)CC1` came in with an inhibition of 94%.

In the case of `CC(C)Nc1cccnc1N1CCN(C(=O)c2cc3cc(NS(=O)(=O)C(F)(F)F)ccc3[nH]2)CC1`, the inhibition was 94%.

Regarding `CC(C)Nc1cccnc1N1CCN(C(=O)c2cc3cc(N(C)S(C)(=O)=O)ccc3[nH]2)CC1`, the inhibition came out at 95%.

As to `CC(C)Nc1cccnc1N1CCN(C(=O)c2cc3cc(NC(=O)C(F)(F)F)ccc3[nH]2)CC1`, the inhibition was determined as 85%.

For `CC(=O)Nc1ccc2[nH]c(C(=O)N3CCN(c4ncccc4NC(C)C)CC3)cc2c1`, the inhibition came out at 94%.

In turn, `COC(=O)Nc1ccc2[nH]c(C(=O)N3CCN(c4ncccc4NC(C)C)CC3)cc2c1` returned an inhibition of 96%.

Compound `Cc1ccnc2c1NC(=O)c1cccnc1N2C1CC1` [NEVIRAPINE] came in with an inhibition of 93%.

`CCNc1cccnc1N1CCN(C(=O)c2cc3cc(OC)ccc3[nH]2)CC1` [ATEVIRDINE MESYLATE] yielded an inhibition of 92%.

`CCNc1cccnc1N1CCN(C(=O)c2cc3cc(O)ccc3[nH]2)CC1` displayed an inhibition of 89%.

`CC(C)Nc1cccnc1N1CCN(C(=O)c2cc3ccc(CO)cc3[nH]2)CC1`: the inhibition is 98%.

For the compound `CC(C)Nc1cccnc1N1CCN(C(=O)c2cc3cc(OCc4ccccc4)ccc3[nH]2)CC1`, the inhibition came out at 74%.

`CC(C)Nc1cccnc1N1CCN(C(=O)c2cc3cc(OS(C)(=O)=O)ccc3[nH]2)CC1` showed an inhibition of 97%.

The next test has as its system Human immunodeficiency virus 1. Kind of test: Inhibition of HIV-1 D34 replication in human peripheral blood mononuclear cells. Particulars: read-out: ED50 (the source's name). In kind it is functional. The gist of the method: (§1)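 PBMC (1×10^6 cells) infected with inoculum containing 1 ng p24 of HIV-1 D34 isolate. Supernatant p24 measured 4 days after infection. Four drug concentrations, 10-fold dilution series. ED50 given as a range when it fell between dilutions. Viability by mitogen-stimulated cell proliferation. Mesylate salts used in this assay.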
Regarding `CC(C)Nc1cccnc1N1CCN(C(=O)c2cc3cc(NS(C)(=O)=O)ccc3[nH]2)CC1` [DELAVIRDINE], the EC50 came to 0.1 nM.

On to `CC(C)Nc1cccnc1N1CCN(C(=O)c2cc3cc(N)ccc3[nH]2)CC1`, for which the EC50 amounted to 10 nM.

For the compound `CC(C)Nc1cccnc1N1CCN(C(=O)c2cc3cc(NS(=O)(=O)C(F)(F)F)ccc3[nH]2)CC1`, the EC50 stood at 100 nM.

In the case of `CC(C)Nc1cccnc1N1CCN(C(=O)c2cc3cc(N(C)S(C)(=O)=O)ccc3[nH]2)CC1`, the EC50 stood at 1 nM.

As for `CC(C)Nc1cccnc1N1CCN(C(=O)c2cc3cc(NC(=O)C(F)(F)F)ccc3[nH]2)CC1`, the EC50 was 1 nM.

For the compound `CC(=O)Nc1ccc2[nH]c(C(=O)N3CCN(c4ncccc4NC(C)C)CC3)cc2c1`, the EC50 was determined as 10 nM.

As for `COC(=O)Nc1ccc2[nH]c(C(=O)N3CCN(c4ncccc4NC(C)C)CC3)cc2c1`, the EC50 was determined as 0.1 nM.

As to `Cc1ccnc2c1NC(=O)c1cccnc1N2C1CC1` [NEVIRAPINE], the EC50 was 10 nM.

Consider `CCNc1cccnc1N1CCN(C(=O)c2cc3cc(OC)ccc3[nH]2)CC1` [ATEVIRDINE MESYLATE], for which the EC50 was 1 nM.

For `CC(C)Nc1cccnc1N1CCN(C(=O)c2cc3ccc(CO)cc3[nH]2)CC1`, the EC50 worked out at 1 nM.

In the case of `Cc1cn([C@H]2C[C@H](N=[N+]=[N-])[C@@H](CO)O2)c(=O)[nH]c1=O` [ZIDOVUDINE], the EC50 is 1 nM.

Turning to `CC(C)Nc1cccnc1N1CCN(C(=O)c2cc3cc(OCc4ccccc4)ccc3[nH]2)CC1`, the EC50 came to 10 nM.

Another test deals with MT2. Kind of test: Cytotoxic concentration against MT-2 cells. Format: functional. Particulars: Homo sapiens. The procedure, abridged:
(§2)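 HIV-1 IIIb infected MT-2 cells at multiplicity of infection 0.001. Syncytium formation scored 4 days post-infection, at peak viral cytopathic effect. Three drug concentrations, 10-fold dilution series. ED50 given as a range when it fell between dilutions. Viability by trypan blue exclusion.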
A word on the CC50: it is the concentration that lowers cell viability or growth by half. A lower CC50 goes with harm at low concentration. `CC(C)Nc1cccnc1N1CCN(C(=O)c2cc3cc(NS(C)(=O)=O)ccc3[nH]2)CC1` [DELAVIRDINE] yielded a CC50 greater than 30000 nM.

For `CC(C)Nc1cccnc1N1CCN(C(=O)c2cc3cc(N)ccc3[nH]2)CC1`, the CC50 is greater than 10000 nM.

With `CC(C)Nc1cccnc1N1CCN(C(=O)c2cc3cc(NS(=O)(=O)C(F)(F)F)ccc3[nH]2)CC1`, the CC50 was greater than 10000 nM.

As to `CC(C)Nc1cccnc1N1CCN(C(=O)c2cc3cc(N(C)S(C)(=O)=O)ccc3[nH]2)CC1`, the CC50 was greater than 10000 nM.

On to `CC(C)Nc1cccnc1N1CCN(C(=O)c2cc3cc(NC(=O)C(F)(F)F)ccc3[nH]2)CC1`, for which the CC50 was greater than 10000 nM.

`CC(=O)Nc1ccc2[nH]c(C(=O)N3CCN(c4ncccc4NC(C)C)CC3)cc2c1` gave a CC50 greater than 10000 nM.

`COC(=O)Nc1ccc2[nH]c(C(=O)N3CCN(c4ncccc4NC(C)C)CC3)cc2c1` registered a CC50 greater than 10000 nM.

Compound `Cc1ccnc2c1NC(=O)c1cccnc1N2C1CC1` [NEVIRAPINE] registered a CC50 greater than 10000 nM.

`CCNc1cccnc1N1CCN(C(=O)c2cc3cc(OC)ccc3[nH]2)CC1` [ATEVIRDINE MESYLATE] had a CC50 greater than 10000 nM.

For `CCNc1cccnc1N1CCN(C(=O)c2cc3cc(O)ccc3[nH]2)CC1`, the CC50 is greater than 10000 nM.

`CC(C)Nc1cccnc1N1CCN(C(=O)c2cc3ccc(CO)cc3[nH]2)CC1` registered a CC50 greater than 10000 nM.

For the compound `Cc1cn([C@H]2C[C@H](N=[N+]=[N-])[C@@H](CO)O2)c(=O)[nH]c1=O` [ZIDOVUDINE], the CC50 was greater than 10000 nM.

`CC(C)Nc1cccnc1N1CCN(C(=O)c2cc3cc(OCc4ccccc4)ccc3[nH]2)CC1` displayed a CC50 greater than 10000 nM.

In turn, `CC(C)Nc1cccnc1N1CCN(C(=O)c2cc3cc(OS(C)(=O)=O)ccc3[nH]2)CC1` had a CC50 greater than 10000 nM.

Test system in a further test: not listed separately
Kind of test: Cytotoxic concentration against PBMC cells. In kind it is functional. Particulars: Homo sapiens. The procedure, abridged:
as §1
Turning to `CC(C)Nc1cccnc1N1CCN(C(=O)c2cc3cc(NS(C)(=O)=O)ccc3[nH]2)CC1` [DELAVIRDINE], the 50% cytotoxic concentration (CC50) was greater than 10000 nM.

Compound `CC(C)Nc1cccnc1N1CCN(C(=O)c2cc3cc(N)ccc3[nH]2)CC1` displayed a CC50 greater than 10000 nM.

Compound `CC(C)Nc1cccnc1N1CCN(C(=O)c2cc3cc(NS(=O)(=O)C(F)(F)F)ccc3[nH]2)CC1` gave a CC50 greater than 10000 nM.

`CC(C)Nc1cccnc1N1CCN(C(=O)c2cc3cc(N(C)S(C)(=O)=O)ccc3[nH]2)CC1` had a CC50 greater than 10000 nM.

For `CC(C)Nc1cccnc1N1CCN(C(=O)c2cc3cc(NC(=O)C(F)(F)F)ccc3[nH]2)CC1`, the CC50 is greater than 10000 nM.

Regarding `CC(=O)Nc1ccc2[nH]c(C(=O)N3CCN(c4ncccc4NC(C)C)CC3)cc2c1`, the CC50 was greater than 10000 nM.

`COC(=O)Nc1ccc2[nH]c(C(=O)N3CCN(c4ncccc4NC(C)C)CC3)cc2c1` registered a CC50 greater than 10000 nM.

Take `Cc1ccnc2c1NC(=O)c1cccnc1N2C1CC1` [NEVIRAPINE]: the CC50 is greater than 10000 nM.

`CCNc1cccnc1N1CCN(C(=O)c2cc3cc(OC)ccc3[nH]2)CC1` [ATEVIRDINE MESYLATE]: the CC50 was greater than 10000 nM.

As to `CCNc1cccnc1N1CCN(C(=O)c2cc3cc(O)ccc3[nH]2)CC1`, the CC50 was greater than 10000 nM.

The compound `CC(C)Nc1cccnc1N1CCN(C(=O)c2cc3ccc(CO)cc3[nH]2)CC1` gave a CC50 greater than 10000 nM.

In turn, `Cc1cn([C@H]2C[C@H](N=[N+]=[N-])[C@@H](CO)O2)c(=O)[nH]c1=O` [ZIDOVUDINE] showed a CC50 greater than 10000 nM.

For the compound `CC(C)Nc1cccnc1N1CCN(C(=O)c2cc3cc(OCc4ccccc4)ccc3[nH]2)CC1`, the CC50 is greater than 10000 nM.

Regarding `CC(C)Nc1cccnc1N1CCN(C(=O)c2cc3cc(OS(C)(=O)=O)ccc3[nH]2)CC1`, the CC50 was greater than 10000 nM.

A further test has as its system Human immunodeficiency virus 1. Kind of test: Inhibition of HIV-1 IIIB replication in MT2 (human lymphocyte) cells. In kind it is functional. Particulars: Human immunodeficiency virus 1, MT2; read-out: ED50 (the source's name). The gist of the method: as §2
Take `CC(C)Nc1cccnc1N1CCN(C(=O)c2cc3cc(NS(C)(=O)=O)ccc3[nH]2)CC1` [DELAVIRDINE]: the EC50 amounted to 10 nM.

With `CC(C)Nc1cccnc1N1CCN(C(=O)c2cc3cc(NS(=O)(=O)C(F)(F)F)ccc3[nH]2)CC1`, the EC50 worked out at 200 nM.

Consider `CC(C)Nc1cccnc1N1CCN(C(=O)c2cc3cc(NC(=O)C(F)(F)F)ccc3[nH]2)CC1`, for which the EC50 was found to be 210 nM.

On to `CC(=O)Nc1ccc2[nH]c(C(=O)N3CCN(c4ncccc4NC(C)C)CC3)cc2c1`, for which the EC50 was greater than 10000 nM.

Take `CCNc1cccnc1N1CCN(C(=O)c2cc3cc(OC)ccc3[nH]2)CC1` [ATEVIRDINE MESYLATE]: the EC50 was less than 200 nM.

For the compound `CCNc1cccnc1N1CCN(C(=O)c2cc3cc(O)ccc3[nH]2)CC1`, the EC50 was found to be 270 nM.

As for `CC(C)Nc1cccnc1N1CCN(C(=O)c2cc3ccc(CO)cc3[nH]2)CC1`, the EC50 was less than 250 nM.

For `Cc1cn([C@H]2C[C@H](N=[N+]=[N-])[C@@H](CO)O2)c(=O)[nH]c1=O` [ZIDOVUDINE], the EC50 worked out at 70 nM.

For the compound `CC(C)Nc1cccnc1N1CCN(C(=O)c2cc3cc(OCc4ccccc4)ccc3[nH]2)CC1`, the EC50 is less than 210 nM.

The target of another test is Human immunodeficiency virus type 1 reverse transcriptase (Human immunodeficiency virus 1, UniProt Q72547). Kind of test: In vitro inhibition of HIV-1 reverse transcriptase.
Settings: not given
Usually IC50 stands for the point on the concentration scale where inhibition reaches its midpoint. High values mean weaker potency, low ones greater potency. In turn, `CC(C)Nc1cccnc1N1CCN(C(=O)c2cc3cc(N)ccc3[nH]2)CC1` came in with an IC50 of 1000 nM.

Take `CC(C)Nc1cccnc1N1CCN(C(=O)c2cc3cc(NS(=O)(=O)C(F)(F)F)ccc3[nH]2)CC1`: the IC50 was found to be 8300 nM.

As to `CC(C)Nc1cccnc1N1CCN(C(=O)c2cc3cc(N(C)S(C)(=O)=O)ccc3[nH]2)CC1`, the IC50 came out at 5600 nM.

`CC(C)Nc1cccnc1N1CCN(C(=O)c2cc3cc(NC(=O)C(F)(F)F)ccc3[nH]2)CC1` yielded an IC50 of 27000 nM.

In turn, `CC(=O)Nc1ccc2[nH]c(C(=O)N3CCN(c4ncccc4NC(C)C)CC3)cc2c1` came in with an IC50 of 1800 nM.

With `COC(=O)Nc1ccc2[nH]c(C(=O)N3CCN(c4ncccc4NC(C)C)CC3)cc2c1`, the IC50 came out at 2500 nM.

`CCNc1cccnc1N1CCN(C(=O)c2cc3cc(O)ccc3[nH]2)CC1` had an IC50 of 2000 nM.

`CC(C)Nc1cccnc1N1CCN(C(=O)c2cc3ccc(CO)cc3[nH]2)CC1` displayed an IC50 of 760 nM.

Regarding `CC(C)Nc1cccnc1N1CCN(C(=O)c2cc3cc(OCc4ccccc4)ccc3[nH]2)CC1`, it took 4300 nM to reach half-maximal inhibition (IC50).

As to `CC(C)Nc1cccnc1N1CCN(C(=O)c2cc3cc(OS(C)(=O)=O)ccc3[nH]2)CC1`, the IC50 worked out at 5500 nM.

For the next test, the system named is Human immunodeficiency virus 1. Kind of test: Inhibition of HIV-1 replication in human lymphocytes [peripheral blood mononuclear cells (PBMC)/D34 was determined as effective dose. In kind it is functional. Particulars: read-out: ED50 (the source's name). The gist of the method: as §1
`CCNc1cccnc1N1CCN(C(=O)c2cc3cc(O)ccc3[nH]2)CC1`: the EC50 was determined as 10 nM.
